Test system: MS2 coat protein
Experiment: apparent Kd, MS2 coat protein; higher = weaker binding; RNA-MaP array; FMN 200 µM where present
In short: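 Stalled E. coli RNA polymerase transcribed the designs on Illumina sequencing-chip clusters. SNAP-549-labelled MS2 coat protein was titrated from 0.7 or 1.5 nM, doubling to 3 µM, without and then with constant ligand, in 100 mM Tris-HCl pH 7.5, 80 mM KCl, 4 mM MgCl2, BSA, DTT, yeast tRNA and Tween-20. Per-cluster binding curves were fitted to green signal normalised to red-channel RNA signal and control-cluster median Fmax. The apparent Kd is the median of the filtered fits.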

[1] = designed as: OFF switch for flavin mononucleotide, no ligand
[2] = ligand present: flavin mononucleotide, designed as: OFF switch for flavin mononucleotide
[3] = designed as: ON switch for flavin mononucleotide, no ligand
[4] = ligand present: flavin mononucleotide, designed as: ON switch for flavin mononucleotide

| Sequence | apparent Kd [1] | apparent Kd [2] | apparent Kd [3] | apparent Kd [4] |
| --- | --- | --- | --- | --- |
| CAUACACAUGAGGAUCACCCAUGUGAGGAUAUGCGUACGUUGUCCGUAGGCGACGUGCGCAGAAGGCGCGUGAG | 60.1 nM | 67.6 nM |  |  |
| GUAAAUCAUGUAGGAUAUGCAUGGCGAAGCUACGCAGAAGGACAUGAGGAUCACCCAUGUUAUAGCUACCAAGUUAGGUGGCAA | 110 nM | 260 nM |  |  |
| CUCUUGUCAGGAUAUUAUGGACGAUAGCAGGGCUACGUCAGUGAGAAGGGACAUGAGGAUCACCCAUGUAAAAU | 83.6 nM | 55.2 nM |  |  |
| CCUCCACAUGAGGAUCACCCAUGUCAGGAUAUCGUGUGUGUUUUUUCGGUCUUUCGUGCGAGAAGGGACGUCUG | 51.6 nM | 52.3 nM |  |  |
| UUUAUUUUGCAAGGAUAUGUUUAAUUUUAGUUUCCUUAUACAUGAGGAUCACCCAUGUUAUACUUACAGAAGGUGCAUAAUUUU | 81.6 nM | 59 nM |  |  |
| GUAGCAUUGAGAGGAUAUCCAUACCGGAAACGGACAUGAGGAUCACCCAUGUGGCGAAAGCCAUGGGAGAAGGCUCUAUGCUAC |  |  | 10.2 nM | 5.44 nM |
| GGUGCGUAUGUGAGGAUAUGCUGGUCCUUGGCUCGGCAGAAGGCACAUGAGGAUCACCCAUGUGGUGUCGUACA | 112 nM | 50.9 nM |  |  |
| AAUUUACAGACAGGAUAUACAUGAGGAUCACCCAUGUAAUCAUAUGAUAUUUUUUUUGUAUGAGUGUAGAAGGGUCAAAUAAAA | 13.5 nM | 10.6 nM |  |  |
| UAUUGAGCAGGAUAUUAACGGGUUUACAUGAGGAUCACCCAUGUGGUCCCGUGUUAGCUAUAAGAAGGGCUGAUGA | 35.5 nM | 120 nM |  |  |
| GCGGGCCGCGCAGGAUAUACAGGGUACAUGAGGAUCACCCAUGUCCUUGGUGAGAUCAUUUGCCCGUAGAAGGGCGAGGGUCGG | 44.3 nM | 114 nM |  |  |
| GUUUCGUGAGGAUAUGUGGCUUCGAUCGUGCGAUCGAGGCUACAGAAGGCACAUGAGGAUCACCCAUGUUCCUC | 45.2 nM | 612 nM |  |  |
| UCGCUGUCAGGAUAUCUUAUAUAGAACAUGAGGAUCACCCAUGUUCAUGUAUUCUGUGAGAGAGAAGGGACUCCUU | 15 nM | 17.4 nM |  |  |
| CUCAUGUCAGGAUAUCAGUAGUAAAAAAAAAAAAUUACUACUGAGAAGGGACAUGAGGAUCACCCAUGUCACUU | 27.1 nM | 28.7 nM |  |  |
| UGCUGGCGAGGAUAUGCUCGGGUUGCUUGUCGCGCGGUUGCACAUGAGGAUCACCCAUGUAGAAGGUGUCUGUG | 311 nM | 438 nM |  |  |
| CAAUUGGCACAGAAGGGUGACAUGAGGAUCACCCAUGUAGCGUGGCAUUCAGGAGGAGCCACGCCACAGGAUAUGUGCCGGCAC |  |  | 138 nM | 116 nM |
| AGUUGGCGAGGAUAUACAUGAGGAUCACCCAUGUGAAAUCGAGAAAAAAUAGGGAAAAGUAGAAGGCGCAGACA | 10.3 nM | 12.1 nM |  |  |
| AUAGAAGACUAGAAGGACCUAGCUGUAUACCGUCGAGGUAUAUAGCUAGGUAGGAUAUGGGACAUGAGGAUCACCCAUGUCUUG |  |  | 8.58 nM | 7.58 nM |
| AAGAAGGACGCAGGAUAUCCAGGACCUCCCGCAGGAGAAGGGCGAAACAUGAGGAUCACCCAUACAUGAGGAUCACCCAUGUAA | 33 nM | 36.3 nM |  |  |
| UAUGUGUCAGGAUAUUGUUAAUUUAGUUGUUUGUAUUAGUUCGAGAAGGGACAUGAGGAUCACCCAUGUUGUUU | 31.9 nM |  |  |  |

| Sequence | apparent Kd [1] | apparent Kd [2] | apparent Kd [3] | apparent Kd [4] |
| --- | --- | --- | --- | --- |
| CCGGAAACGGGUAGCUGACAUGAGGAUCACCCAUGUGUUACACAGGAUAUGGAUCCUAAUUGGAUCCAGAAGGGUGUCAGCUAC |  |  | 220 nM | 36.5 nM |
| AAGAGCGAUUCUCCCUUCCUACAUGAGGAUCACCCAUGUACGAGAAGGCGCCGUGUAUACCACGGUGAGGAUAUCGUACGUUAC | 5.23 nM | 10.3 nM |  |  |
| AUAUAUAUAUCAGGAUAUGGACAGGCCUGUUCGUAUUGAGACAGUAACAUGAGGAUCACCCAUGUCCAGAAGGGAUAUAUAUAU | 93.2 nM | 55.1 nM |  |  |
| CGUAGGAUCCAGAAGGCAUGAACAUGAGGAUCACCCAUGUUAAAAUACAUGAGGAUAUGGAUCCUACGAAAAGUGCGAAAGCAC |  |  | 5.75 nM | 4.99 nM |
| UACAUGAGGAUCACCCAUGUUUUGUCGUGUAUGGUAUUUAUCUAGGAUAUCAAUGAAUUUAUUUAUGAGAAGGAGAAUAUUAAU | 40 nM | 37.5 nM |  |  |
| GUCGGAAACGACAAAAGUAUGGAUCCAGAAGGCAUGAACAUGAGGAUCACCCAUGUCUAAAGAUAUGAGGAUAUGGAUCCAUAC |  |  | 6.66 nM | 4.44 nM |
| AACUCGUCAGGAUAUGCGCGCAGUUACUACGCUUCGCAAUUGCAGAAGGGACAUGAGGAUCACCCAUGUAGGUC | 46.9 nM | 48 nM |  |  |
| CGUGCAUAUGUAGGAUAUGGUUAUCUAUGUCUAGUUACUAGACAUAGAUAACCAGAAGGACAUGAGGAUCACCCAUGUAGCACG | 9.7 nM | 17.4 nM |  |  |
| AUCAGCUCGUCAGGAUAUACGUCACUGCUUCGGCAGUGUGAAAAGAUCACAUGAGGAUCACCCAUGUAGAAGGGACGAGCUGAU | 9.15 nM | 120 nM |  |  |
| GUCAGCUCGUGAGGAUAUACAACACUGCUUCGGCAGUGUACUAAGAUCACAUGAGGAUCACCCAUGUAGAAGGCACGAGCUGAU | 14.6 nM | 246 nM |  |  |
| CAUUAUGUUGAGGAUAUGCACCGGCUCACUGACGCAGAAGGCGACACAUGAGGAUCACCCAUGUCAGUUCGCGA | 15.5 nM | 15.8 nM |  |  |
| GCAGUAUCAGGAUAUACAUGAGGAUCACCCAUGUGACUCCAUAGGAAGCUAUGUGGAUGUAGAAGGGAUCACUG | 54.6 nM | 183 nM |  |  |
| CCGUUACAUGAGGAUCACCCAUGUGAGGAUAUCGGUGUGACUGGCAGCGUGCGGGACUCGAGAAGGCACUGGGC | 71.2 nM | 87.9 nM |  |  |
| GUUGGGUGUCAUGUCGCACAUGAGGAUCACCCAUGUAGGAGGUAGGAUAUCCACGAGAAACAAGCGGAGAAGGGCCAUUAGCGU | 27.9 nM | 31.3 nM |  |  |
| UUCGAAUUGUAGGAUAUUUUGCCCGAUUGGGCGGGAGAAGGGCAGACAUGAGGAUCACCCAUGUGUCAGGCAGU | 40.8 nM | 40.5 nM |  |  |
| UGCAGCGUGCACAUGAGGAUCACCCAUGUGCCAGUGGACGCACAGGAUAUGCAAUCGUACGGCUAGCAGAAGGGUGGGUCUCAC |  |  | 7.37 nM | 7 nM |
| UGGGCUUUAGGAUAUGCGUGUUGUAGUCGGCGAUGUGGUUCACAUGAGGAUCACCCAUGUAGAAGGAGGGUUUA | 139 nM | 120 nM |  |  |
| GUCAAGUGAGGAUAUGAUUGUACAACAGACUAACAUCUACAUCAGAAGGCACAUGAGGAUCACCCAUGUUUGUC | 17.7 nM | 15.8 nM |  |  |

— the EternaBench riboswitch data
